Results published in ChEMBL document CHEMBL1155286, “Second generation of 2H-benzimidazole 1,3-dioxide derivatives as anti-trypanosomatid agents: synthesis, biological evaluation, and mode of action studies” (Eur J Med Chem, 2009).
Calls of active or inactive are those of the source. No cut-off for these calls is given here.

How the values were obtained:
Trypanosoma cruzi [1] = assay: Antitrypanosomal activity against Trypanosoma cruzi CL Brener epimastigotes after 5 days by MTT assay; assay type: functional; conditions: 120 h, read-out: ID50
Procedure, shortened: (§1)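 Epimastigotes (T. cruzi strains, BHI-Tryptose + 5% FBS, 28 °C) or L. braziliensis LTB300 promastigotes (axenic RPMI + 5% FBS, 28 °C) from exponential culture in 24-well plates; compounds from DMSO stock added for 5 days. Washed in PBS, 0.4 mg/mL MTT at 37 °C for 3 h, formazan dissolved in DMSO, OD595 read. Triplicate per concentration, six growth controls; 1.0–50.0 μM dose-response, ID50 = concentration reducing absorbance ratio to 50%; three independent experiments.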

Trypanosoma cruzi [2] = assay: Antitrypanosomal activity against Trypanosoma cruzi Y epimastigotes after 5 days by MTT assay; assay type: functional; conditions: 120 h, read-out: ID50; procedure, shortened: as §1
Trypanosoma cruzi [3] = assay: Antitrypanosomal activity against Trypanosoma cruzi CL Brener trypomastigotes infected in Vero cells assessed as parasite lysis at 10 uM after 3 hrs relative to untreated control; assay type: functional
Procedure, shortened: (§2)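 Cell-culture trypomastigotes released from infected Vero cells (37 °C, 5% CO2, 5–7 days), collected by centrifugation and allowed 4 h at 37 °C to swim off. Supernatant parasites exposed to 10.0–50.0 μM for 2–26 h; lysis counted in a Neubauer chamber relative to untreated parasites; three independent experiments.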

Trypanosoma cruzi [4] = assay: Antitrypanosomal activity against Trypanosoma cruzi Colombiana assessed as parasitic cytotoxicity at 25 uM after 5 days by MTT assay; assay type: functional
Procedure, shortened: (§3)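 Single 25 μM dose for 5 days on exponential-phase epimastigotes in BHI-Tryptose + 5% FBS, 24-well plates; MTT 0.4 mg/mL, 3 h at 37 °C after PBS wash, formazan in DMSO, OD595. PCyt = [[…] (ODd − ODdm)/(ODc − ODcm)] × 100 with medium-only blanks, compound-in-medium blanks and growth controls; three independent experiments.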

Trypanosoma cruzi [5] = assay: Antitrypanosomal activity against Trypanosoma cruzi CL Brener trypomastigotes infected in Vero cells assessed as parasite lysis at 5 uM after 22 hrs relative to untreated control; assay type: functional
Trypanosoma cruzi [6] = assay: Antitrypanosomal activity against Trypanosoma cruzi CL Brener trypomastigotes infected in Vero cells assessed as parasite lysis at 25 uM after 19 hrs relative to untreated control; assay type: functional; procedure, shortened: as §2
Trypanosoma cruzi [7] = assay: Antitrypanosomal activity against Trypanosoma cruzi CL Brener trypomastigotes infected in Vero cells assessed as parasite lysis at 10 uM after 2 hrs relative to untreated control; assay type: functional; procedure, shortened: as §2
Trypanosoma cruzi [8] = assay: Antitrypanosomal activity against Trypanosoma cruzi CL Brener trypomastigotes infected in Vero cells assessed as parasite lysis at 10 uM after 22 hrs relative to untreated control; assay type: functional; procedure, shortened: as §2
Trypanosoma cruzi [9] = assay: Antitrypanosomal activity against Trypanosoma cruzi CL Brener trypomastigotes infected in Vero cells assessed as parasite lysis at 50 uM after 19 hrs relative to untreated control; assay type: functional; procedure, shortened: as §2
Trypanosoma cruzi [10] = assay: Antitrypanosomal activity against Trypanosoma cruzi CL Brener trypomastigotes infected in Vero cells assessed as parasite lysis at 50 uM after 2 hrs relative to untreated control; assay type: functional; procedure, shortened: as §2
Trypanosoma cruzi [11] = assay: Antitrypanosomal activity against Trypanosoma cruzi CL Brener epimastigotes assessed as parasitic cytotoxicity at 25 uM after 5 days by MTT assay; assay type: functional; procedure, shortened: as §3
Leishmania braziliensis = assay: Antiparasitic activity against Leishmania braziliensis MHOM/BR/00/LTB300 after 5 days by MTT assay; assay type: functional; conditions: MHOM/BR/00/LTB300, 120 h, read-out: ID50; procedure, shortened: as §1
Trypanosoma cruzi [12] = assay: Reduction of end products excretion levels in Trypanosoma cruzi Y epimastigotes after 2 days by [1H]NMR method; assay type: functional, organism-based
Procedure, shortened: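 Y-strain epimastigotes treated 2 days with 5 μM compound; culture centrifuged 1500 g, 10 min, 4 °C, parasite-free supernatant stored at −20 °C. Supernatant plus DMF internal standard and D2O run by 1H NMR with water suppression; metabolite peaks confirmed by spiking and standards, compared to untreated and parasite-free medium.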

Trypanosoma cruzi [13] = assay: Antitrypanosomal activity against Trypanosoma cruzi Tulahuen 2 epimastigotes assessed as inhibition of parasite growth after 5 days; assay type: functional; conditions: Trypanosoma cruzi, Tulahuen 2, 120 h; read-out: ID50 (the source's name)
Procedure, shortened: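 Stationary-phase (10-day) Tulahuen 2 epimastigotes inoculated at 1×10^6 cells/mL in BHI-Tryptose + 5% FBS, 28 °C, drug added from DMSO stock (final DMSO ≤0.4%; control 0.4% DMSO). Growth followed as A600; inhibition from day-5 vs day-0 absorbance relative to control. ID50 = concentration reducing absorbance ratio to 50%; three independent experiments.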

Trypanosoma cruzi [14] = assay: Antitrypanosomal activity against Trypanosoma cruzi CL Brener trypomastigotes infected in Vero cells assessed as parasite lysis at 10 uM after 26 hrs relative to untreated control; assay type: functional; procedure, shortened: as §2

IC50 (Trypanosoma cruzi [1]): 8.5 µM | IC50 (Trypanosoma cruzi [2]): 6 µM | IC50 (Trypanosoma cruzi [13]): 3.4 µM
Compound: CC1(C)[N+]([O-])=c2ccc(/C=C/c3ccccc3)cc2=[N+]1[O-]
Activity (Trypanosoma cruzi [3]): 32% | Activity (Trypanosoma cruzi [4]): 92.3% | Activity (Trypanosoma cruzi [5]): 31% | Activity (Trypanosoma cruzi [6]): 64% | Activity (Trypanosoma cruzi [7]): 3% | Activity (Trypanosoma cruzi [8]): 84% | Activity (Trypanosoma cruzi [9]): 100% | Activity (Trypanosoma cruzi [10]): 32% | Activity (Trypanosoma cruzi [11]): 78.4% | IC50 (Leishmania braziliensis): 3.5 µM | Activity (Trypanosoma cruzi [12]): Active | Activity (Trypanosoma cruzi [14]): 100%
